Tests used:
[1] = molecular target: Adenosine receptor A2a (Homo sapiens) (UniProt P29274); test: Inhibition of [3H]CGS21680 binding to human adenosine A2A receptor at 0.01 umol/L by scintillation counting
How it was run: (§1)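 Membranes from cells transfected with human A2A receptor, diluted 20-fold in 50 mmol/L Tris pH 7.4 with 120 mmol/L NaCl, 5 mmol/L KCl, 10 mmol/L MgCl2, 2 mmol/L CaCl2 and 2 U/mL adenosine deaminase. Incubated with [3H]CGS21680 (final 75 nmol/L) and test drug, 25 °C for 90 min. Filtered through 0.5% polyethyleneimine-treated filters, then scintillation counted. Nonspecific binding with 50 µmol/L NECA. Triplicate average.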

[2] = molecular target: Adenosine receptor A2a (Homo sapiens) (UniProt P29274); test: Inhibition of [3H]CGS21680 binding to human adenosine A2A receptor at 0.1 umol/L by scintillation counting; how it was run: as §1
Mus musculus = test: Antiparkinsonian effect in mouse assessed as inhibition of CGS-21680-induced catalepsy at 10 mg/kg, po; format: functional
How it was run: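 Compounds were given orally at 10 mg/kg to mice. Catalepsy was induced with CGS, and inhibition of catalepsy is expressed as %.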

[3] = molecular target: Adenosine receptor A2a (Homo sapiens) (UniProt P29274); test: Inhibition of [3H]CGS21680 binding to human adenosine A2A receptor at 1 umol/L by scintillation counting; how it was run: as §1
[4] = molecular target: T1, Adenosine receptor A1 (Homo sapiens) (UniProt P30542); test: Antagonist activity at human adenosine A1 receptor at 1 umol/L; format: functional
T1 sequence (whole entry): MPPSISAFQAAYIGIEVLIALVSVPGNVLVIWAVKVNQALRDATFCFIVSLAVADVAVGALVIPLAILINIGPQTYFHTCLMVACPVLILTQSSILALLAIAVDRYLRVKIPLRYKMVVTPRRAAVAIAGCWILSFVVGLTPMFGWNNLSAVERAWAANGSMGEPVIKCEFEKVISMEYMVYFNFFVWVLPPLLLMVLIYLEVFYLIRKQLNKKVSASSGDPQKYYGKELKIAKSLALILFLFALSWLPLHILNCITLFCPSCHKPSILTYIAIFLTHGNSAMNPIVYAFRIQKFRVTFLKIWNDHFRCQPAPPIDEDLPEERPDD

[5] = molecular target: T2, Adenosine receptor A2b (Homo sapiens) (UniProt P29275); test: Antagonist activity at human adenosine A2B receptor at 10 umol/L; format: functional
T2 sequence (whole entry): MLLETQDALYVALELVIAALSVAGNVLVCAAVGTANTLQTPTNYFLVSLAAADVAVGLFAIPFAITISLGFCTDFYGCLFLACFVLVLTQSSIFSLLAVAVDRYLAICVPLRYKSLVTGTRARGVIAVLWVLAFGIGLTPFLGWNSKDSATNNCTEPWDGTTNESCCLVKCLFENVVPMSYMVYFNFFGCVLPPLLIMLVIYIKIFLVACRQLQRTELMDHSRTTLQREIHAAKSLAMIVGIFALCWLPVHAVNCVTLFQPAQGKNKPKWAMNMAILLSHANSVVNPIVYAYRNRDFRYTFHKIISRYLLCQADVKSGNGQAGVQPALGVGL

[6] = Intrinsic clearance in rat liver microsomes; format: ADME, Microsome
How it was run: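 Rat liver microsomal incubations gave the apparent intrinsic clearance (CL_int). This was corrected for the free fraction of compound in the incubation to give CL_int/f_m.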

[7] = molecular target: T2, Adenosine receptor A2b (Homo sapiens); test: Antagonist activity at human adenosine A2B receptor at 1 umol/L; format: functional
[8] = molecular target: T1, Adenosine receptor A1 (Homo sapiens); test: Antagonist activity at human adenosine A1 receptor at 10 umol/L; format: functional

Adenosine receptor A2a (Homo sapiens), sequence (P29274 whole entry): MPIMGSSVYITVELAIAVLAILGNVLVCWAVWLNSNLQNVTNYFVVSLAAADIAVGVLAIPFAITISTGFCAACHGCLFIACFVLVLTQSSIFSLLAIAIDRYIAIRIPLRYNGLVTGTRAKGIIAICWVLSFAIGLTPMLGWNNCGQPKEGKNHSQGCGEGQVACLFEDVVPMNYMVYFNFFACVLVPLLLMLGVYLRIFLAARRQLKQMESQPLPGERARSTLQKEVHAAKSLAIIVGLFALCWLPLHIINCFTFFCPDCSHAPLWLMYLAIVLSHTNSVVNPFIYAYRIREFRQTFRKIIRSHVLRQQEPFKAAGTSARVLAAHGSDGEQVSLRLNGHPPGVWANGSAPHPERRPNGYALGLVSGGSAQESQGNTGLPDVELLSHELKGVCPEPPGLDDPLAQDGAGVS

Structure (SMILES)	inhibition [1]	inhibition [2]	inhibition [3]	inhibition [4]	inhibition [5]	CLint scaled [6]	inhibition [7]	inhibition [8]	inhibition in vivo at 10 mg/kg (Mus musculus)
COC(=O)Nc1cc2c(-c3ccccc3)ccc(OC)c2o1	28%	85%	–	–	–	–	–	–	86%
COc1ccc(-c2ccccc2)c2cc(C(=O)Nc3ccc(Cn4ccnc4)cc3)sc12	25%	20%	–	–	–	–	–	–	–
CCOC(=O)c1ccc(-c2ccc(OC)c3oc(C(=O)Nc4ccccc4)cc23)cc1	–	-2%	-8%	–	–	–	–	–	–
COC(=O)c1ccc(OC)c2oc(C(=O)Nc3ccc(Cl)cc3)cc12	1%	43%	77%	–	–	–	–	–	–
COc1ccc(-c2ccccc2)c2cc(C(=O)Nc3ccc(F)cc3)oc12	13%	49%	67%	–	–	–	–	–	–
COc1ccc(-c2ccc(OC)c3oc(C(=O)Nc4ccc(Cn5ccnc5)cc4)cc23)cc1	24%	63%	90%	-4%	4%	–	–	–	54%
COc1ccc(-c2csc(-c3ccc(C)nc3)n2)c2cc(C(=O)Nc3ccc(F)cc3)oc12	17%	6%	4%	–	–	–	–	–	–
COc1ccc(-c2csc(-c3ccc(C)nc3)n2)c2cc(C(=O)Nc3ccc(Cn4ccnc4)cc3)oc12	12%	23%	20%	–	–	–	–	–	–
COc1ccc(-c2csc(C)n2)c2cc(C(=O)Nc3ccc(F)cc3)oc12	1%	15%	60%	–	–	–	–	–	–
COc1ccc(NC(=O)c2cc3c(-c4csc(-c5ccccc5)n4)ccc(OC)c3o2)cc1	6%	11%	–	–	–	–	–	–	–
COc1ccc(-c2ccccc2)c2cc(NC(=O)Nc3ccc(F)cc3)oc12	22%	37%	–	–	–	–	–	–	–
COc1ccc(-c2ccccc2)c2cc(NC(=O)Oc3ccc(F)cc3)oc12	11%	32%	–	–	–	–	–	–	–
COc1ccc(-c2ccccc2)c2cc(C(=O)Nc3c(Cl)cncc3Cl)oc12	83%	101%	–	–	–	–	–	–	74%
COc1ccc(-c2ccc(Cl)cc2)c2cc(C(=O)Nc3ccc(Cn4ccnc4)cc3)oc12	8%	33%	–	–	–	–	–	–	–
COC(=O)c1ccc(OC)c2oc(C(=O)Nc3ccccc3)cc12	6%	49%	86%	–	–	758 mL/min/kg	–	–	–
COc1ccc(-c2ccccc2)c2cc(NC(=O)Oc3ccccc3)oc12	23%	65%	–	–	–	–	–	–	34%

Second part, led by results:

inhibition [1]	inhibition [2]	inhibition [3]	inhibition [4]	inhibition [5]	CLint scaled [6]	inhibition [7]	inhibition [8]	Structure (SMILES)	inhibition in vivo at 10 mg/kg (Mus musculus)
18%	28%	–	–	–	–	–	–	COc1ccc(-c2ccc(Cl)cc2)c2cc(C(=O)Nc3ccncc3)oc12	–
62%	91%	–	–	–	–	–	–	COc1ccc(-c2ccccc2)c2cc(NC(C)=O)oc12	28%
11%	31%	–	–	–	–	–	–	COc1ccc(-c2ccccc2)c2cc(C(=O)Nc3ccncc3)sc12	–
40%	80%	98%	–	–	–	–	–	COC(=O)c1ccc(OC)c2oc(C(=O)Nc3ccc(Cn4ccnc4)cc3)cc12	0%
57%	88%	–	–	–	–	–	–	CNC(=O)c1cc2c(-c3ccccc3)ccc(OC)c2o1	18%
39%	81%	103%	37%	98%	20.3 mL/min/kg	81%	82%	COc1ccc(-c2ccccc2)c2cc(C(=O)NN3CCOCC3)oc12	78%
14%	58%	86%	–	–	–	–	–	COC(=O)c1ccc(OC)c2oc(C(=O)Nc3cccc(F)c3)cc12	48%
–	53%	91%	–	–	–	–	–	COC(=O)c1ccc(OC)c2oc(C(=O)Nc3ccc(OC)cc3)cc12	–
–	–	100%	20%	58%	580 mL/min/kg	21%	77%	COc1ccc(-c2ccccc2)c2cc(C(=O)Nc3ccncc3)oc12	40%
24%	64%	95%	9%	1%	2600 mL/min/kg	1%	10%	COc1ccc(-c2ccccc2)c2cc(C(=O)Nc3ccc(Cn4ccnc4)cc3)oc12	12%

From ChEMBL document CHEMBL1159038, “Synthetic studies on selective adenosine A2A receptor antagonists: synthesis and structure-activity relationships of novel benzofuran derivatives” (Bioorg Med Chem Lett, 2010)
